Assay results taken from paper PMC6398930 (Bioorganic & medicinal chemistry letters, 2019).

How the values were obtained:
[1] = Intrinsic and predicted hepatic clearance in human liver microsomes; type: in vitro ADME
How it was run: (§1)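 Part of an outsourced Tier 1 in vitro DMPK panel. Intrinsic clearance was measured in liver microsomes from the species named in each line and scaled. Predicted hepatic clearance was derived from the same microsomal experiments.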

[2] = Intrinsic and predicted hepatic clearance in mouse liver microsomes; type: in vitro ADME; details: for CLint scaled / Predicted hepatic clearance mCLHEP: mouse, liver microsomes
How it was run: as §1

GIRK1/2 = molecular target: T1, GIRK1/2 (Homo sapiens, UniProt P48051+P48549); experiment: Thallium flux assay, GIRK1/2 expressing HEK293 cells; type: cell-based; details: for Loss of GIRK1/2 potency/activity relative to 15a: compared with parent amide/phenyl compound 15a; for Selectivity GIRK1/2 vs GIRK1/4 (in words): thallium flux
T1 sequence (P48549 1-501): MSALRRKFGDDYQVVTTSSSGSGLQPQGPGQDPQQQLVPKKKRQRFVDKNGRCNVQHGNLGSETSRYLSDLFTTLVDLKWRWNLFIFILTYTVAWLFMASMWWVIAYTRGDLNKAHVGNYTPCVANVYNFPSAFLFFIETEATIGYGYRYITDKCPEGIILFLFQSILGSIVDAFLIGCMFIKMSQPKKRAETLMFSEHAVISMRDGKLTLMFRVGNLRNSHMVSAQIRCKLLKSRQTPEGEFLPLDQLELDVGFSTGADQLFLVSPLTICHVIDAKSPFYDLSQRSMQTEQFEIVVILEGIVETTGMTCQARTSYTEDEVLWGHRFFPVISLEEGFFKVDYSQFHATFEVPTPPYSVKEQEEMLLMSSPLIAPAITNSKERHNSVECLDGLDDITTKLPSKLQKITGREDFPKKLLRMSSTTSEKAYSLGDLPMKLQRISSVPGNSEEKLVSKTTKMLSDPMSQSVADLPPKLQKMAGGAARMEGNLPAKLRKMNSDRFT
T1 sequence (P48051 1-423): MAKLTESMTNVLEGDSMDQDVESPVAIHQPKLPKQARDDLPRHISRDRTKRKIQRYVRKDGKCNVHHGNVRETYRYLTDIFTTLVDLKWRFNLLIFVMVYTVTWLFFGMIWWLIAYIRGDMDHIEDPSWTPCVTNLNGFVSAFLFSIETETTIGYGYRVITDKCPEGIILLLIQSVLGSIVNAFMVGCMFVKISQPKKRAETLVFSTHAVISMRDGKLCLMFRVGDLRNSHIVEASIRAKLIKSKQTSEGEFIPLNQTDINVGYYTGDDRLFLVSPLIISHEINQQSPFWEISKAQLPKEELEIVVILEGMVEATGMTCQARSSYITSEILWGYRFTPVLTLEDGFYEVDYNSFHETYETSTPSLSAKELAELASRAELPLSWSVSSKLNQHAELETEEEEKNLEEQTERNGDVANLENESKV

[3] = Plasma unbound fraction, mouse plasma; type: in vitro ADME
[4] = Stability in Human Liver S9 fractions; type: in vitro ADME

CLint scaled ([1]; human, liver microsomes)	CLint scaled [2]	SMILES	also measured
186 mL/min/kg	2920 mL/min/kg	Cc1cc(NC(=O)Cn2nnc(-c3ccccc3)n2)n(C2CCCCC2)n1 [15a]	–
346 mL/min/kg	> 5930 mL/min/kg	Cc1cc(NC(=S)Cn2nnc(-c3ccccc3)n2)n(C2CCCCC2)n1 [15b]	Loss of GIRK1/2 potency/activity relative to 15a (GIRK1/2): ~7 fold; Recovery in mouse plasma (in words) [3]: poor recovery; Predicted hepatic clearance mCLHEP [2]: >88.7 mL/min/kg
77.3 mL/min/kg	723 mL/min/kg	Cc1cc(NC(=O)Cn2nnc(-c3ccccc3)n2)n(C2CCC(F)(F)CC2)n1 [15d]	–
< 23.1 mL/min/kg	< 49.5 mL/min/kg	Cc1cc(NC(=O)Cn2nnc(-c3ccccc3)n2)n(C2CCS(=O)(=O)C2)n1 (stereo not shown) [15k]	Stability in human liver microsomes (in words) [1]: stable; Predicted hepatic clearance hCLHEP ([1]; human, liver microsomes): <10.7 mL/min/kg; Stability in mouse liver microsomes (in words) [2]: stable; Predicted hepatic clearance mCLHEP [2]: <31.9 mL/min/kg; Stability in human S9 fractions (in words) [4]: stable; CLHEP in Human Liver S9 fractions ([4]; human liver S9): <1.0 mL/min/kg; CLint scaled ([4]; human, liver S9 fractions): 2.6 mL/min/kg
753 mL/min/kg	> 5930 mL/min/kg	Cc1cc(NC(=O)Cn2nnc(-c3ccccc3)n2)n(CC2CCCCC2)n1 [15q]	Selectivity GIRK1/2 vs GIRK1/4 (in words) (GIRK1/2): lost selectivity between GIRK1/2 and GIRK1/4
–	–	Cc1cc(NC(=O)Cn2nnc(-c3cccnc3)n2)n(C2CCCCC2)n1 [16a]	Loss of GIRK1/2 potency/activity relative to 15a (GIRK1/2): > 20 fold
–	–	Cc1cc(NC(=O)Cn2nnc(-c3ccccn3)n2)n(C2CCCCC2)n1 [16b]	Loss of GIRK1/2 potency/activity relative to 15a (GIRK1/2): > 20 fold
99.9 mL/min/kg	489 mL/min/kg	Cc1cc(NC(=O)Cn2nnc(-c3ccc(Cl)c(Cl)c3)n2)n(C2CCCCC2)n1 [16d]	–
162 mL/min/kg	2710 mL/min/kg	Cc1cc(NC(=O)Cn2nnc(-c3cccc(F)c3)n2)n(C2CCCCC2)n1 [16g]	Selectivity GIRK1/2 vs GIRK1/4 (in words) (GIRK1/2): more selective for GIRK1/2 vs. GIRK1/4
54.6 mL/min/kg	596 mL/min/kg	Cc1cc(NC(=O)Cn2cc(-c3ccccc3)nn2)n(C2CCCCC2)n1 [17a]	–
209 mL/min/kg	3490 mL/min/kg	Cc1cc(NC(=O)Cn2nncc2-c2ccccc2)n(C2CCCCC2)n1 [17b]	–
–	–	Cc1cc(NC(=O)Cn2ccc(-c3ccccc3)n2)n(C2CCCCC2)n1 [17e]	GIRK1/2 potency, fold less potent than 17f (GIRK1/2; 17e vs 17f): ~ 8 fold
–	–	Cc1cc(NC(=O)Nc2ccc(F)c(F)c2)n(Cc2ccccc2)n1 [compound 1, reference compound]	Selectivity GIRK1/2 vs GIRK1/4 (in words) (GIRK1/2): activate GIRK1/2 preferentially over GIRK1/4
